Key:
[1] = target: T1, NPP7 (Homo sapiens, UniProt Q6UWV6); test: NPP7 inhibition assay; assay type: biochemical; details: read-out: NPP7 Activity, % control (10μM)
T1 sequence (Q6UWV6 22-458): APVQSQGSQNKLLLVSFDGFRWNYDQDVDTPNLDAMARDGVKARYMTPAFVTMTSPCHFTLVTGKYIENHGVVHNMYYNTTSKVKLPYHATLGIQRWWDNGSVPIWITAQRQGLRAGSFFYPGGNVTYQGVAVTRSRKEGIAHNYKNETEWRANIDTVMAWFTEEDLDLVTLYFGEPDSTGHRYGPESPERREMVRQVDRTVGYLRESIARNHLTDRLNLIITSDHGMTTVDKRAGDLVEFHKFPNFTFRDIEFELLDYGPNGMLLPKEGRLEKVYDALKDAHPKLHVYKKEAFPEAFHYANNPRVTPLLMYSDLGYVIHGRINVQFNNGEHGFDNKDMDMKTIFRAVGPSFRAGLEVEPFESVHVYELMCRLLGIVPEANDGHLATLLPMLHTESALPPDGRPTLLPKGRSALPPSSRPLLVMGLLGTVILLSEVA
Outline: (§1)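 Recombinant purified NPP6 or NPP7 (8.3 nM final) was incubated with pNPPC (10 µM) and a single 10 µM compound concentration. Liberated p-nitrophenol was read at 405 nm for up to 1 h, within the linear range. Activity was normalized to vehicle control.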

[2] = target: T2, NPP6 (Homo sapiens, UniProt Q6UWR7); test: NPP6 inhibition assay; assay type: biochemical; details: read-out: NPP6 Activity, % control (10μM)
T2 sequence (Q6UWR7 23-440): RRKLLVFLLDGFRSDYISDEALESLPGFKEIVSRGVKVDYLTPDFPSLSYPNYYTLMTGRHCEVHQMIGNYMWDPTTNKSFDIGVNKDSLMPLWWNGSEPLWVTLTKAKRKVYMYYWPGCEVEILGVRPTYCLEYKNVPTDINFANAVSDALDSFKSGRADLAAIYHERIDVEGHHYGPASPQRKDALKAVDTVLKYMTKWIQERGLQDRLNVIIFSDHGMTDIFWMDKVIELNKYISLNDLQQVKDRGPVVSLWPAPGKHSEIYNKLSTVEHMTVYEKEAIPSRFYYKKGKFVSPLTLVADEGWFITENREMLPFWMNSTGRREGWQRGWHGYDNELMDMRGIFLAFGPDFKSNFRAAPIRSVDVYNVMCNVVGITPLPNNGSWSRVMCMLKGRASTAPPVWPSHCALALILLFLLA
Outline: as §1

[3] = target: T3, ATX (Homo sapiens, UniProt Q13822); test: Inhibition of LPA production from ADMAN-LPC by ATX; assay type: biochemical; details: compound 3 μM, 0.5 μM ADMAN-LPC, 100 nM ATX
Outline: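 ADMAN-LPC (0.5 µM final) was incubated with 100 nM ATX, with or without 3 µM test compound, at 37 °C for 4 h. Lipids were extracted and separated by silica TLC in CHCl3/MeOH/NH4OH (60:35:8). Fluorescent LPC and LPA bands were visualized under a UV imager.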

[4] = test system: plasma LPA; test: Plasma LPA levels after i.v. bolus; assay type: in vivo, Sprague-Dawley rats; details: rat, i.v. 5.8 mg/kg, first rapid decrease
[5] = test system: MM1 hepatoma cells; test: MM1 cell invasion of HUVEC monolayers; assay type: cell-based, rat
Outline: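 HUVECs (passage 7, 1.3×10^5/well) were grown on 0.2% gelatin for two days to confluence. Rat MM1 hepatoma cells, calcein AM-labelled (2 µg/mL, 2 h), were seeded at 5×10^4/well. Invasion ran 24 h in MCDB-131 with 1% serum, with or without 1.5 µM LPC (BSA-complexed, 30 µM BSA final). After five PBS rinses and formalin fixation, flattened cells beneath the monolayer were counted in ≥5 fields at 100×.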

[6] = target: recombinant, purified human ATX (Homo sapiens, UniProt Q13822); test: ATX IC50 and mechanism of inhibition; assay type: biochemical
Outline: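 Recombinant purified human ATX with FS3 (1 µM final) in Tris 50 mM, NaCl 140 mM, KCl 5 mM, CaCl2 1 mM, MgCl2 1 mM, pH 8.0, plus 15 µM fatty-acid-free BSA. IC50 came from full dose-responses. For mechanism, FS3 was varied 0.3–20 µM at three inhibitor levels including zero.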

[7] = test system: Swiss mice; test: Acute murine toxicity study; assay type: in vivo; details: 1-10-30 mg/kg/day for 10 days
[8] = target: T3, ATX; test: Inhibition of pNP-TMP hydrolysis by ATX; assay type: biochemical; details: compound 10 μM, 5 mM pNP-TMP, 4 nM ATX; compared with LPA 18:1 10 μM
Outline: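 Reactions held 4 nM ATX and 5 mM pNP-TMP, with vehicle or 10 µM test compound, in Tris 50 mM/NaCl 140 mM/KCl 5 mM/CaCl2 1 mM/MgCl2 1 mM, pH 8.0. They ran at 37 °C with absorbance monitored at 405 nm.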

[9] = Pharmacokinetics after i.v. bolus; assay type: in vivo, Sprague-Dawley rats; details: rat
Outline: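 Male Sprague–Dawley rats (250–275 g) fitted with jugular and femoral catheters received a single 5.8 mg/kg i.v. femoral bolus; drug was dissolved in propylene glycol and diluted in rat plasma. Jugular blood was drawn from 5 to 1440 min into lithium heparin. Plasma was butanol-extracted at pH 4.0 with internal standard and quantified by LC-MS/MS on a C8 column. Non-compartmental analysis gave AUC (trapezoidal), CL=dose/AUC, MRT=AUMC/AUC and Vdss=CL×MRT.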

[10] = male, Sprague-Dawley, plasma, iv, 5.8 mg/kg

Structure (SMILES): CCCCCCCCCCCCCC(=O)Nc1ccc(CP(=O)(O)O)cc1 [Compound S32826, 4-tetradecanoylaminobenzyl phosphonic acid]
- remaining activity at 10 µM [1]: 101%
- remaining activity at 10 µM [2]: 102%

Structure (SMILES): CCCCCCCCCCCCCCCc1ccc(CP(=O)(O)O)cc1 [Compound 22, 4-pentadecylbenzylphosphonic acid]
- inhibition of hydrolysis of ADMAN-LPC (LPA production) [3]: inhibited
- time of nadir of plasma LPA levels [4]: 60 min
- basal rate of invasion of HUVEC monolayer ([5]; compounds alone, without LPC): did not reduce
- LPC-dependent invasion of the HUVEC monolayer ([5]; with 1.5 μM LPC, 24 h): dose-dependently inhibited
- ATX Mechanism of Inhibition ([6]; FS-3 substrate 0.3-20 μM, inhibitor 0, 0.5x, 2x IC50): Mixed
- ATX Ki′ ([6]; affinity for enzyme substrate complex, FS-3): 0.28 µM
- death [7]: No death was detected in any of the groups
- non-observable adverse effect level ([7]; i.p.): > 10 mg/kg
- inhibition of hydrolysis of pNP-TMP [8]: inhibit the hydrolysis
- MRT [9, 10]: 7.6 h
- clearance [9, 10]: 0.516 ± 0.03 L/h/kg
- half-life ([9]; male, Sprague-Dawley, plasma, iv, 5.8 mg/kg, terminal half-life, i.v. 5.8 mg/kg): 10 h
- mean plasma residence time ([9]; i.v. 5.8 mg/kg): 7.6 ± 0.5 h

Reference: paper PMC3517046 (ChemMedChem, 2011)
